Test results from ChEMBL document CHEMBL4373701, “Semisynthetic Derivatives of Fradcarbazole A and Their Cytotoxicity against Acute Myeloid Leukemia Cell Lines” (J Nat Prod, 2019).
pIC50: −log10 of the molar value. Active and inactive are the calls of the source. No cut-off for these calls is given here.

Legend:
MV4-11 [1] = assay: Antiproliferative activity against human MV4-11 cells measured after 72 hrs by Celltiter-Glo assay; type: functional, cell-based; settings: MV4-11, 72 h
K562 = assay: Antiproliferative activity against human K562 cells measured after 72 hrs by Celltiter-Glo assay; type: functional, cell-based; settings: K562, 72 h
HL-60 = assay: Antiproliferative activity against human HL60 cells measured after 72 hrs by Celltiter-Glo assay; type: functional, cell-based; settings: HL-60, 72 h
PBMC = assay: Cytotoxicity against human PBMC cells measured after 72 hrs by Celltiter-Glo assay; type: ADME, cell-based
MV4-11 [2] = assay: Cell cycle arrest in human MV4-11 cells assessed as accumulation at G0/G1 phase at 0.15 uM after 24 hrs by propidium iodide/RNase A staining based FACScalibur flow cytometry analysis (reference value: 50.04 %); type: functional
MV4-11 [3] = assay: Cell cycle arrest in human MV4-11 cells assessed as accumulation at S phase at 0.15 uM after 24 hrs by propidium iodide/RNase A staining based FACScalibur flow cytometry analysis (reference value: 29.92 %); type: functional
MV4-11 [4] = assay: Cell cycle arrest in human MV4-11 cells assessed as accumulation at G2/M phase at 0.15 uM after 24 hrs by propidium iodide/RNase A staining based FACScalibur flow cytometry analysis (reference value: 10.58 %); type: functional
MV4-11 [5] = assay: Cell cycle arrest in human MV4-11 cells assessed as accumulation at G0/G1 phase at 0.3 uM after 24 hrs by propidium iodide/RNase A staining based FACScalibur flow cytometry analysis (reference value: 50.04 %); type: functional
MV4-11 [6] = assay: Cell cycle arrest in human MV4-11 cells assessed as accumulation at S phase at 0.3 uM after 24 hrs by propidium iodide/RNase A staining based FACScalibur flow cytometry analysis (reference value: 29.92 %); type: functional
MV4-11 [7] = assay: Cell cycle arrest in human MV4-11 cells assessed as accumulation at G2/M phase at 0.3 uM after 24 hrs by propidium iodide/RNase A staining based FACScalibur flow cytometry analysis (reference value: 10.58 %); type: functional
MV4-11 [8] = assay: Cell cycle arrest in human MV4-11 cells assessed as accumulation at G0/G1 phase at 0.6 uM after 24 hrs by propidium iodide/RNase A staining based FACScalibur flow cytometry analysis (reference value: 50.04 %); type: functional
MV4-11 [9] = assay: Cell cycle arrest in human MV4-11 cells assessed as accumulation at S phase at 0.6 uM after 24 hrs by propidium iodide/RNase A staining based FACScalibur flow cytometry analysis (reference value: 29.92 %); type: functional
MV4-11 [10] = assay: Cell cycle arrest in human MV4-11 cells assessed as accumulation at G2/M phase at 0.6 uM after 24 hrs by propidium iodide/RNase A staining based FACScalibur flow cytometry analysis (reference value: 10.58 %); type: functional
MV4-11 [11] = assay: Induction of apoptotic cell death in human MV4-11 cells at 0.3 uM after 24 hrs by DAPI-based TUNEL assay; type: functional
In short: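 MV4-11 cells held at 0.3 μM for 24 h, then processed with a one-step TUNEL kit. DNA counterstained with DAPI. Green apoptotic cells seen by fluorescence microscopy, excitation 450−500 nm, emission 515−565 nm.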

MV4-11 [12] = assay: Induction of apoptosis in human MV4-11 cells assessed as decrease in FLT3 expression after 24 hrs by Western blot analysis; type: functional, cell-based
In short: (§1)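 MV4-11 cells (RPMI-1640, 10% FBS, 37 °C, 5% CO2) exposed 24 h to 0.15, 0.3 or 0.6 μM. Lysed in RIPA buffer, protein measured by BCA, 40 μg run on SDS-PAGE and blotted to nitrocellulose. Primary antibodies overnight at 4 °C, HRP anti-rabbit IgG secondary 1 h at rt. Bands detected by ECL.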

MV4-11 [13] = assay: Induction of apoptosis in human MV4-11 cells assessed as decrease in phosphorylated-FLT3 expression after 24 hrs by Western blot analysis; type: functional, cell-based; in short: as §1
MV4-11 [14] = assay: Induction of apoptosis in human MV4-11 cells assessed as decrease in c-kit expression after 24 hrs by Western blot analysis; type: functional, cell-based; in short: as §1
MV4-11 [15] = assay: Cell cycel arrest in human MV4-11 cells assessed as decrease in CDK2 expression at 0.15 to 0.6 uM after 24 hrs by Western blot analysis; type: functional, cell-based; in short: as §1

SMILES	pIC50 (MV4-11 [1])	pIC50 (K562)	pIC50 (HL-60)	pIC50 (PBMC)	other results
CO[C@@H]1[C@H](N(C)c2ncc(-c3c[nH]c4ccc(Cl)cc34)s2)C[C@H]2O[C@]1(C)n1c3ccccc3c3c4c(c5c6ccccc6n2c5c31)C(=O)NC4	6.38	< 5.00	< 5.00	< 5.00	–
CO[C@@H]1[C@H](N(C)c2ncc(-c3c[nH]c4ccccc34)s2)C[C@H]2O[C@]1(C)n1c3ccccc3c3c4c(c5c6cc(Br)ccc6n2c5c31)C(=O)NC4	6.44	< 5.00	< 5.00	< 5.00	–
CO[C@@H]1[C@H](N(C)c2ncc(-c3c[nH]c4ccc(Cl)cc34)s2)C[C@H]2O[C@]1(C)n1c3ccccc3c3c4c(c5c6cc(Cl)ccc6n2c5c31)C(=O)NC4	6.23	< 5.00	< 5.00	< 5.00	–
CO[C@@H]1[C@H](N(C)c2ncc(-c3c[nH]c4ccccc34)s2)C[C@H]2O[C@]1(C)n1c3ccccc3c3c4c(c5c6cc(Cl)ccc6n2c5c31)C(=O)NC4	6.25	< 5.00	< 5.00	< 5.00	–
CO[C@@H]1[C@H](N(C)c2ncc(-c3c[nH]c4ccc(F)cc34)s2)C[C@H]2O[C@]1(C)n1c3ccccc3c3c4c(c5c6cc(Cl)ccc6n2c5c31)C(=O)NC4	6.49	< 5.00	< 5.00	< 5.00	Activity (MV4-11 [2]): 60.59%; Activity (MV4-11 [3]): 20.19%; Activity (MV4-11 [4]): 10.04%; Activity (MV4-11 [5]): 72.68%; Activity (MV4-11 [6]): 9.23%; Activity (MV4-11 [7]): 6.6%; Activity (MV4-11 [8]): 87.75%; Activity (MV4-11 [9]): 10.18%; Activity (MV4-11 [10]): 0.45%; Activity (MV4-11 [11]): Active; Activity (MV4-11 [12]): Dose-dependent effect; Activity (MV4-11 [13]): Dose-dependent effect; Activity (MV4-11 [14]): Dose-dependent effect; Activity (MV4-11 [15]): Active
CO[C@@H]1[C@H](N(C)c2ncc(-c3c[nH]c4ccccc34)s2)C[C@H]2O[C@]1(C)n1c3ccccc3c3c4c(c5c6ccccc6n2c5c31)C(=O)NC4	6.40	< 5.00	< 5.00	< 5.00	–
CO[C@@H]1[C@H](N(C)c2ncc(-c3c[nH]c4ccc(Br)cc34)s2)C[C@H]2O[C@]1(C)n1c3ccccc3c3c4c(c5c6ccccc6n2c5c31)C(=O)NC4	6.39	< 5.00	< 5.00	< 5.00	–
CO[C@@H]1[C@H](N(C)c2ncc(-c3c[nH]c4ccc(F)cc34)s2)C[C@H]2O[C@]1(C)n1c3ccccc3c3c4c(c5c6ccccc6n2c5c31)C(=O)NC4	6.29	< 5.00	< 5.00	< 5.00	–

The next lines start with results.

pIC50 (MV4-11 [1])	pIC50 (K562)	pIC50 (HL-60)	SMILES	pIC50 (PBMC)	other results
6.02	< 5.00	< 5.00	CO[C@@H]1[C@H](N(C)c2ncc(-c3c[nH]c4ccc(F)cc34)s2)C[C@H]2O[C@]1(C)n1c3ccccc3c3c4c(c5c6cc(Br)ccc6n2c5c31)C(=O)NC4	< 5.00	–
6.29	< 5.00	< 5.00	COc1ccc2[nH]cc(-c3cnc(N(C)[C@@H]4C[C@H]5O[C@@](C)([C@@H]4OC)n4c6ccccc6c6c7c(c8c9cc(Br)ccc9n5c8c64)C(=O)NC7)s3)c2c1	< 5.00	–
6.37	< 5.00	< 5.00	CO[C@@H]1[C@H](N(C)c2ncc(-c3c[nH]c4ccc(Br)cc34)s2)C[C@H]2O[C@]1(C)n1c3ccccc3c3c4c(c5c6cc(Cl)ccc6n2c5c31)C(=O)NC4	< 5.00	–
6.36	< 5.00	< 5.00	COc1ccc2[nH]cc(-c3cnc(N(C)[C@@H]4C[C@H]5O[C@@](C)([C@@H]4OC)n4c6ccccc6c6c7c(c8c9cc(Cl)ccc9n5c8c64)C(=O)NC7)s3)c2c1	< 5.00	–
6.41	< 5.00	< 5.00	CO[C@@H]1[C@H](N(C)c2ncc(-c3c[nH]c4ccc(Br)cc34)s2)C[C@H]2O[C@]1(C)n1c3ccccc3c3c4c(c5c6cc(Br)ccc6n2c5c31)C(=O)NC4	< 5.00	–
6.44	< 5.00	< 5.00	COc1ccc2[nH]cc(-c3cnc(N(C)[C@@H]4C[C@H]5O[C@@](C)([C@@H]4OC)n4c6ccccc6c6c7c(c8c9ccccc9n5c8c64)C(=O)NC7)s3)c2c1	< 5.00	–
6.15	< 5.00	< 5.00	CO[C@@H]1[C@H](N(C)c2ncc(-c3c[nH]c4ccc(Cl)cc34)s2)C[C@H]2O[C@]1(C)n1c3ccccc3c3c4c(c5c6cc(Br)ccc6n2c5c31)C(=O)NC4	< 5.00	–
